{"source": "paper PMC7680388", "about": "(Cell chemical biology, 2020)", "key": {"[1]": {"target": "T1, Rpn13 (Homo sapiens, UniProt Q16186)", "T1 sequence (Q16186 whole entry)": "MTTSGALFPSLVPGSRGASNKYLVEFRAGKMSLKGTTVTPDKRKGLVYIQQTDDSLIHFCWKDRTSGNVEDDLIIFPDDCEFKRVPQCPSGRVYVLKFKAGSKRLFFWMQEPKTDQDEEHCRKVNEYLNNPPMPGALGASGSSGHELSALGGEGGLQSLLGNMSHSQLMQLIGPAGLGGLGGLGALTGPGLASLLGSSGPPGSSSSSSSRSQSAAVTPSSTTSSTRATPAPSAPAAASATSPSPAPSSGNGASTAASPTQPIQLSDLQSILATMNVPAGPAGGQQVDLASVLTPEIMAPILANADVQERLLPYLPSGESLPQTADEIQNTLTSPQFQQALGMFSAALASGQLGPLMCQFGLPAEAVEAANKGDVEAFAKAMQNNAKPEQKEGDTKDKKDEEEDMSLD", "settings": "two different cancer cell lines, ref Dickson, et al., submitted, cited from earlier work"}, "[2]": {"target": "T1, Rpn13", "settings": "ref Anchoori et al., 2013; cited from earlier work"}, "[3]": {"tested_on": "cancer (in cellulo and in vivo)", "settings": "ref Anchoori et al., 2013; cited from earlier work"}, "[4]": {"tested_on": "solid tumors", "settings": "ref Huang et al., 2014; cited from earlier work"}, "[5]": {"tested_on": "MM.1R cells", "assay": "Apoptosis flow cytometry", "format": "cell-based, Homo sapiens", "in_short": "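MM.1R cells were treated with test compound (10 μM) or vehicle (0.1% DMSO) for 8, 16 and 24 h. Cells were washed twice in cold DPBS and resuspended in cold Annexin V buffer (HEPES, EDTA, CaCl2) with 5 μg/mL Annexin V-510 and 50 μg/mL PI. They were held 15 min at room temperature in the dark, then run by flow cytometry (violet/blue lasers). Annexin V+/PI− cells were scored apoptotic; three biological replicates.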"}, "[6]": {"tested_on": "26S proteasome", "assay": "Deubiquitylase activity of purified 26S proteasome", "format": "biochemical, human", "settings": "KDT-11 10 μM; b-AP15 1 μM; 1 nM purified 26S proteasome, 5 mM ATP; biological triplicate; Fig. 2F"}}, "note": "Read-outs that look alike come from different tables or passages of the source."}
{"smiles": "Cl.N[C@@H](Cc1ccccc1)C(=O)N1C/C(=C/c2ccc(Cl)c(Cl)c2)C(=O)/C(=C\\c2ccc(Cl)c(Cl)c2)C1", "note": "[RA190]", "values": [{"measurement": "engagement of Rpn13 in cellulo", "setting": "[1]", "result": "Rpn13 is not engaged by this compound in cellulo"}, {"measurement": "engagement of Rpn13 in cellulo", "setting": "[1]; listed as RA-190", "result": "does not engage Rpn13 in cells"}, {"measurement": "engagement of Rpn13 in vitro", "setting": "[2]", "result": "engages Rpn13 selectively in vitro"}, {"measurement": "anti-cancer activity in cellulo and in vivo", "setting": "[3]", "result": "displays interesting anti-cancer activity in cellulo and in vivo"}]}
{"smiles": "CC(C)C[C@H](NC(=O)[C@H](Cc1ccccc1)NC(=O)c1cnccn1)B(O)O", "note": "[Bortezomib]", "values": [{"measurement": "dose-limiting toxicity", "setting": "[4]", "result": "dose-limiting toxicity"}, {"measurement": "efficacy as a single agent in solid tumors", "setting": "[4]", "result": "unsuccessful as a single agent to treat solid tumors"}, {"measurement": "induction of apoptosis and cell death, Annexin V/PI staining", "setting": "[5]; 8, 16 and 24 hours", "result": "induces apoptosis and cell death rapidly"}, {"measurement": "cells both Annexin V- and PI-positive", "setting": "[5]; 16 hours, KDT-11 10 μM (Fig. 4), Bortezomib Supplementary Figure 4", "result": "≈ 85%"}]}
{"smiles": "C=CC(=O)N1C/C(=C\\c2ccc([N+](=O)[O-])cc2)C(=O)/C(=C/c2ccc([N+](=O)[O-])cc2)C1", "note": "[b-AP15]", "values": [{"measurement": "effect on rate of Ub-AMC hydrolysis by 26S proteasome", "setting": "[6]", "result": "greater inhibition"}]}
